Measured values: ChEMBL document CHEMBL1144084, “Semisynthesis and cytotoxicity of styryl-lactone derivatives” (J Nat Prod, 1999)
Converted amounts (≈) assume the structure as drawn. The source made the active and inactive calls. No cut-off for these calls is given here.

Key:
L1210 [1] = assay: Cytotoxicity against mouse L1210 cells after 48 hrs by MTT assay; format: functional, cell-based; conditions: L1210, 48 h
Outline: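 Cells grown in RPMI 1640 with 10% fetal calf serum, 2 mM L-glutamine, penicillin/streptomycin and 10 mM Hepes (pH 7.4), exposed 48 h to graded drug concentrations. Read-out by microculture tetrazolium assay. IC50 is the concentration lowering optical density by 50% relative to untreated controls.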

L1210 [2] = assay: Cell cycle arrest in mouse L1210 cells by accumulation at G2M phase after 21 hrs relative to control; format: functional
Outline: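 L-1210 cells incubated 21 h at 37 °C with various drug concentrations, fixed in 70% EtOH (v/v), washed, then stained 30 min at 20 °C in PBS with 100 µg/mL RNAse and 25 µg/mL propidium iodide. Value is percentage of cells accumulated in G2 + M phase after 21 h versus untreated control.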

SMILES	IC50 (L1210 [1])	Activity (L1210 [2])
CO[C@H]1[C@@H](O)[C@H](O)[C@@H](c2ccccc2)OC(=O)C[C@H]1OC	5.2 µg/mL (≈ 17.5 µM)	inactive
O=C1C=C[C@@H]2O[C@H](c3c([N+](=O)[O-])cccc3[N+](=O)[O-])[C@@H](O)[C@@H]2O1	5 µg/mL (≈ 15.5 µM)	inactive
O=C1C[C@@H](Cl)[C@@H]2O[C@H](c3ccccc3)[C@@H](O)[C@@H]2O1	3.7 µg/mL (≈ 13.8 µM)	35%
O=C1C=C[C@@H]2O[C@H](c3ccccc3)[C@@H](O)[C@@H]2O1 [ALTHOLACTONE]	2.9 µg/mL (≈ 12.5 µM)	35%
O=C1C=C[C@@H]2O[C@H](c3ccc([N+](=O)[O-])cc3)[C@@H](O)[C@@H]2O1	3.2 µg/mL (≈ 11.5 µM)	35%
